This is an account of results in ChEMBL document CHEMBL1148397, “Synthesis and biological evaluation of 2,3,5-substituted [1,2,4]thiadiazoles as allosteric modulators of adenosine receptors” (J Med Chem, 2004).

For experiment [1], the target named is T1, Adenosine receptor A1 (Homo sapiens) (UniProt P30542).
T1 sequence (whole entry): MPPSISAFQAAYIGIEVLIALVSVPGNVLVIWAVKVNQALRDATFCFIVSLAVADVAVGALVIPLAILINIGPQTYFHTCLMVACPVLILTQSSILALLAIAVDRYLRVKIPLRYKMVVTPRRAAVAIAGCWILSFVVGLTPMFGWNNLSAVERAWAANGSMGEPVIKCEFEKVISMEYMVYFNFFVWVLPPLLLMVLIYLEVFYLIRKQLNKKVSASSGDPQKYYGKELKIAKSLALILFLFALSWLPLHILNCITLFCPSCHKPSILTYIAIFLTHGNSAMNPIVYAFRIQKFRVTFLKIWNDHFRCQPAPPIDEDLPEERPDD
Description: Percent remaining of radioligand [3H]DPCPX binding to human adenosine A1 receptor at 10 uM. In short, it runs like this:
(§1)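 CHO human A1 receptor membranes (40 μg protein, 2 IU/mL adenosine deaminase) incubated 60 min at 25 °C in Tris-HCl with ~1.6 nM [3H]DPCPX and a fixed compound concentration. Nonspecific binding defined with 10 μM CPA. Filtration on GF/B, scintillation counting. Reported as % specific binding remaining (control 100%, nonspecific 0%). Means of 2–3 experiments in duplicate.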

The target of experiment [2] is T1, Adenosine receptor A1 (Homo sapiens). Briefly: Dissociation constant for [3H]DPCPX binding to human adenosine A1 receptor plus or minus compound (10 uM); t1/2 = 6.61 min.
The target is the same in experiment [3]. Description: Percent remaining of radioligand [3H]DPCPX binding to human adenosine A1 receptor at 1 uM. In short, it runs like this: as §1
For experiment [4] the target is unchanged. Description: Percent remaining of radioligand [3H]CCPA binding to human adenosine A1 receptor at 10 uM. In short, it runs like this: (§2)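 Radioligand displacement: CHO human A1 receptor membranes (40 μg protein, 2 IU/mL adenosine deaminase) with ~1.0 nM [3H]CCPA plus fixed or increasing compound, 60 min at 25 °C in Tris-HCl. Nonspecific binding defined with 10 μM DPCPX. Ice-cold dilution, GF/B filtration, scintillation counting. Results as % specific binding, control 100%. Means of 2–3 experiments in duplicate.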

For experiment [5] the target is unchanged. Description: Association constant for [3H]DPCPX binding to human adenosine A1 receptor plus or minus compound (10 uM); appt1/2 = 3.85 min. In short, it runs like this: (§3)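 Membranes from CHO cells expressing recombinant human A1 receptor (40 μg protein) preincubated 30 min at 25 °C with compound. Association started by adding [3H]DPCPX (0.34–0.36 nM), stopped at time points by rapid dilution, then filtered on GF/B and washed with ice-cold buffer. Membranes carry 2 IU/mL adenosine deaminase.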

In experiment [6] the target is T2, Adenosine receptor A1 (Homo sapiens, UniProt P30542).
T2 sequence (P30542 whole entry): T1 sequence (whole entry)
Briefly: Effective concentration for displacement of [3H]-CCPA from human adenosine A1 receptor after 60 min. An outline of the steps: as §2

The target of experiment [7] is T1, Adenosine receptor A1 (Homo sapiens). Description: Dissociation constant for [3H]-CCPA binding to human adenosine A1 receptor plus or minus compound (10 uM); t1/2 = 5.37 min.
For experiment [8], the target named is T2, Adenosine receptor A1. Briefly: Effective concentration for displacement of [3H]CCPA from human A1 adenosine receptor after 60 min. An outline of the steps:
as §2

Experiment [9] deals with T1, Adenosine receptor A1 (Homo sapiens). Description: Association constant for [3H]DPCPX binding to human Adenosine A1 receptor plus or minus compound (7 uM); appt1/2 = 1.77 min. An outline of the steps:
as §3

Experiment [10] has the same target. Description: Dissociation constant for [3H]CCPA binding to human adenosine A1 receptor plus or minus compound (7 uM); t1/2 = 6.48 min.
Experiment [11] shares this target. Briefly: Dissociation constant for [3H]DPCPX binding to human adenosine A1 receptor plus or minus compound (7 uM); t1/2 = 5.27 min.

As for `C/N=c1\nc(-c2ccccc2)n(-c2ccccc2)s1`, the Remaining in [1] stood at 149%; in [3] it was 104%; in experiment [4], 10%. For the same compound, the k off was found to be 0.00184 s⁻¹ in [2] and 0.00217 s⁻¹ in [7]. Further, in [5], the kon amounted to 0.21 nM⁻¹ min⁻¹. This compound also registered an EC50 on Adenosine receptor A1 [6] of 2800 nM.

As for `C/N=c1\nc(-c2ccc(OC)cc2)n(-c2ccccc2)s1`, the Remaining is 114% in experiment [1], 100% in experiment [3] and 35% in [4].

As to `CC/N=c1\nc(-c2ccc(Cl)cc2)n(-c2ccc(Cl)cc2)s1`, the Remaining was found to be 84% in experiment [1], 95% in [3] and 24% in [4].

As for `C/N=c1\nc(-c2ccc(Cl)cc2)n(-c2ccc(Cl)cc2)s1`, the Remaining was determined as 119% in experiment [1], 93% in experiment [3] and 20% in experiment [4].

As for `CC/N=c1\nc(-c2ccccc2)n(-c2cccc(C)c2)s1`, the Remaining in experiment [1] came to 75%; in experiment [3], 98%; in [4], 6%.

With `CC/N=c1\nc(-c2ccccc2)n(-c2ccc(C)cc2)s1`, the values for the Remaining in [1], in experiment [3] and in experiment [4] were 105%, 101% and 28%, respectively.

For `C/N=c1\nc(-c2ccccc2)n(-c2cccc(C)c2)s1`, the Remaining came to 109% in experiment [1], 99% in experiment [3] and 5% in [4]. In addition, at Adenosine receptor A1 [8], the EC50 stood at 640 nM.

Take `CC/N=c1\nc(-c2ccccc2)n(-c2ccccc2)s1`: the Remaining stood at 114% in [1], 103% in experiment [3] and 6% in [4].

Regarding `C/N=c1\nc(-c2ccccc2)n(-c2cccc(Cl)c2)s1`, the values for the Remaining in [1], in experiment [3] and in experiment [4] were 108%, 96% and 35%, respectively.

`CC/N=c1\nc(-c2ccc(C)cc2)n(-c2ccc(C)cc2)s1`: the Remaining was 61% in [1], 100% in experiment [3] and 32% in [4]. In addition, at Adenosine receptor A1 [6], the EC50 is 1600 nM.

Regarding `CC/N=c1\nc(-c2ccccc2)n(-c2ccc(Cl)c(Cl)c2)s1`, the Remaining amounted to 90% in experiment [1], 100% in experiment [3] and 35% in experiment [4].

On to `CC/N=c1\nc(-c2ccccc2)n(-c2ccc(OC)cc2)s1`, for which the Remaining came out at 120% in experiment [1], 103% in experiment [3] and 24% in experiment [4].

Turning to `C/N=c1\nc(-c2ccc(Cl)cc2)n(-c2ccccc2)s1`, the Remaining in experiment [1] amounted to 119%; in [3] it was 106%; in experiment [4], 15%.

With `C/N=c1\nc(-c2ccccc2)n(-c2ccc(Cl)c(Cl)c2)s1`, the Remaining in experiment [1] was 111%; in experiment [3], 94%; in [4] it was 33%.

For the compound `C/N=c1\nc(-c2ccc(C)cc2)n(-c2ccc(C)cc2)s1`, the Remaining in experiment [1] worked out at 97%; in experiment [3] it was 104%; in [4], 20%.

Take `Cc1sc(N)c(C(=O)c2cccc(C(F)(F)F)c2)c1C`: the Remaining in [1] turned out to be 68%; in [3], 87%; in experiment [4], 225%.

In the case of `C/N=c1\nc(-c2ccccc2)n(-c2ccc(C)cc2)s1`, the figures for the Remaining in [1], in experiment [3] and in [4] were 123%, 99% and 31%, respectively.

With `C/N=c1\nc(-c2ccccc2)n(-c2ccc(OC)cc2)s1`, in [9], the kon turned out to be 1.19 nM⁻¹ min⁻¹. Moreover, the Remaining in [1] was 132%; in experiment [3], 103%; in [4], 24%. Also, the k off in experiment [10] amounted to 0.00184 s⁻¹; in experiment [11], 0.00217 s⁻¹. On Adenosine receptor A1 [6], the EC50 is 2400 nM.

For `C/N=c1\nc(-c2ccccc2)n(-c2ccc(Cl)cc2)s1`, the values for the Remaining in experiment [1], in experiment [3] and in [4] were 126%, 94% and 33%, respectively.

For `CC/N=c1\nc(-c2ccccc2)n(-c2ccc(Cl)cc2)s1`, the figures for the Remaining in experiment [1], in experiment [3] and in experiment [4] were 109%, 104% and 30%, respectively.

On to `C/N=c1\nc(-c2cccc(Cl)c2)n(-c2cccc(Cl)c2)s1`, for which the figures for the Remaining in experiment [1], in experiment [3] and in experiment [4] were 93%, 96% and 36%, respectively.

As for `CC/N=c1\nc(-c2ccccc2)n(-c2cccc(Cl)c2)s1`, the Remaining in experiment [1] amounted to 86%; in experiment [3] it was 101%; in experiment [4], 39%.
